From ChEMBL document CHEMBL1134465, “Synthesis and evaluation of pteroic acid-conjugated nitroheterocyclic phosphoramidates as folate receptor-targeted alkylating agents” (J Med Chem, 2001)

Experiments:
A549 [1] = assay: In vitro growth inhibition of human lung carcinoma cell line, A549 with low levels of folate receptors; type: functional, cell-based
Outline: (§1)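 Cells were seeded and grown 24 h at 37 °C in McCoy's 5A medium with 10% heat-inactivated FBS, penicillin 100 U/mL and streptomycin 100 μg/mL. Drug from DMSO stock was added in the same medium, with final DMSO <1%. Five serial 10-fold dilutions were tested, top final concentration 100 μg/mL.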

A498 [2] = assay: In vitro growth inhibition of human kidney carcinoma cell line, A498 with low levels of folate receptors; type: functional, cell-based; outline: as §1
HT-29 = assay: In vitro growth inhibition of human tumor cell line, HT-29; type: functional, cell-based; outline: as §1
[3] = In vitro growth inhibition of human breast adrenocarcinoma cell line, MDA-231 with over expressed folate receptors; type: functional; settings: MDA-MB-231; outline: as §1
MIA PaCa-2 = assay: In vitro growth inhibition of human tumor cell line, PACA2; type: functional, cell-based; outline: as §1
PC-3 = assay: In vitro growth inhibition of human tumor cell line, PC3; type: functional, cell-based; outline: as §1
UMUC3 = assay: In vitro growth inhibition of human tumor cell line, UMUC3; type: functional, cell-based; outline: as §1
A549 [4] = assay: In vitro growth inhibition of human lung carcinoma cell line, A549 with low levels of folate receptors in folate deficient medium; type: functional, cell-based
Outline: (§2)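 Cells were incubated with drug for 72 h in folate-deficient medium. Drug from DMSO stock was added with final DMSO <1%. Five serial 10-fold dilutions were tested, top final concentration 100 μg/mL. Viable cells were estimated by MTT and IC50 was derived.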

A498 [5] = assay: In vitro growth inhibition of human kidney carcinoma cell line, A498 with low levels of folate receptors in folate deficient medium; type: functional, cell-based; outline: as §2
[6] = In vitro growth inhibition of human ovarian carcinoma cell line, IGROV with over expressed folate receptors; type: functional; outline: as §1
[7] = In vitro growth inhibition of human ovarian carcinoma cell line, IGROV with over expressed folate receptors in folate deficient medium; type: functional; outline: as §2
[8] = In vitro growth inhibition of human breast adrenocarcinoma cell line, MDA-231 with over-expressed folate receptors; type: functional; settings: MDA-MB-231; outline: as §1
[9] = In vitro growth inhibition of human breast adrenocarcinoma cell line, MDA-231 with over-expressed folate receptors in folate deficient medium; type: functional; settings: MDA-MB-231; outline: as §2

Compound	IC50 (A549 [1]) [µM]	IC50 (A498 [2]) [µM]	IC50 (HT-29) [µM]	IC50 [3] [µM]	IC50 (MIA PaCa-2) [µM]	IC50 (PC-3) [µM]	IC50 (UMUC3) [µM]	IC50 (A549 [4]) [µM]	IC50 (A498 [5]) [µM]	IC50 [6] [µM]	IC50 [7] [µM]	IC50 [8] [µM]	IC50 [9] [µM]
NC(CCCCNP(=O)(OCc1ccc([N+](=O)[O-])o1)N(CCCl)CCCl)C(=O)O (stereo unspecified)	41	26	20	16	2.4	21	0.62						
CCCNP(=O)(OCc1ccc([N+](=O)[O-])o1)N(CCCl)CCCl (stereo unspecified)	1.9	1.4	17	1.9	0.45	2.3	0.72						
Nc1nc(O)c2nc(CNc3ccc(C(=O)NC(CCCCNP(=O)(OCc4ccc([N+](=O)[O-])o4)N(CCBr)CCBr)C(=O)O)cc3)cnc2n1 (stereo unspecified)	11	11	0.3		16	11	5.2	23	19	0.83	0.57	8	3.6
